pIC50, pKi: −log10 of the molar value. ≈ marks a conversion by molar mass, not a printed value.
Tests used:
[1] = Genotoxicity in micronucleus (unknown origin)
Salmonella typhimurium = assay: Mutagenic activity in Salmonella typhimurium by Ames test; format: toxicity, organism-based; conditions: salmonella enterica subsp. enterica serovar typhimurium
hERG (KCNH2) [2] = target: T1, hERG (KCNH2) (Homo sapiens, UniProt Q12809); assay: Inhibition of human ERG transfected in CHO cells at 10 uM by patch clamp assay relative to control; format: cell-based; conditions: CHO cells transfected with human ERG
Outline: (§1)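 Whole-cell patch clamp on CHO cells stably transfected with the human ERG gene.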

hERG (KCNH2) [3] = target: T1, hERG (KCNH2); assay: Inhibition of human ERG transfected in CHO cells at 1 uM by patch clamp assay relative to control; format: cell-based; conditions: CHO cells transfected with human ERG; outline: as §1
Cytochrome P450 3A4 = Cytochrome P450 3A4 (Homo sapiens, UniProt P08684); assay: Inhibition of CYP3A4 (unknown origin); format: ADME
Cytochrome P450 2C19 = Cytochrome P450 2C19 (Homo sapiens, UniProt P33261); assay: Inhibition of CYP2C19 (unknown origin); format: ADME
Cytochrome P450 2D6 = Cytochrome P450 2D6 (Homo sapiens, UniProt P10635); assay: Inhibition of CYP2D6 (unknown origin); format: ADME
Cytochrome P450 2C9 = Cytochrome P450 2C9 (Homo sapiens, UniProt P11712); assay: Inhibition of CYP2C9 (unknown origin); format: ADME
Cytochrome P450 2B6 = target: T2, Cytochrome P450 2B6 (Homo sapiens, UniProt P20813); assay: Inhibition of CYP2B6 (unknown origin); format: ADME
T2 sequence (P20813 whole entry): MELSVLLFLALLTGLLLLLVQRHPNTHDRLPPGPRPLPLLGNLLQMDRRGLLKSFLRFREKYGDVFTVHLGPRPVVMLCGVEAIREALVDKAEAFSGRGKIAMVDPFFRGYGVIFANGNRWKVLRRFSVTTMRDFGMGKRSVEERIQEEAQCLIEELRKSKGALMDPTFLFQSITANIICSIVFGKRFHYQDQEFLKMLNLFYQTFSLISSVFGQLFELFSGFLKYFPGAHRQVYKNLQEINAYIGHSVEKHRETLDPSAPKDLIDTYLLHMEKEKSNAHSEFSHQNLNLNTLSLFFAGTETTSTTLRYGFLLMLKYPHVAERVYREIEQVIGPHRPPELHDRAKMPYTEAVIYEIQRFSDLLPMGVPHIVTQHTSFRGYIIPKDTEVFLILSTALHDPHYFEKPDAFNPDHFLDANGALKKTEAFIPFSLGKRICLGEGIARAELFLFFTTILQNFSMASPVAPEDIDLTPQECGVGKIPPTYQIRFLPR

Cytochrome P450 1A2 = target: T3, Cytochrome P450 1A2 (Homo sapiens, UniProt P05177); assay: Inhibition of CYP1A2 (unknown origin); format: ADME
T3 sequence (P05177 whole entry): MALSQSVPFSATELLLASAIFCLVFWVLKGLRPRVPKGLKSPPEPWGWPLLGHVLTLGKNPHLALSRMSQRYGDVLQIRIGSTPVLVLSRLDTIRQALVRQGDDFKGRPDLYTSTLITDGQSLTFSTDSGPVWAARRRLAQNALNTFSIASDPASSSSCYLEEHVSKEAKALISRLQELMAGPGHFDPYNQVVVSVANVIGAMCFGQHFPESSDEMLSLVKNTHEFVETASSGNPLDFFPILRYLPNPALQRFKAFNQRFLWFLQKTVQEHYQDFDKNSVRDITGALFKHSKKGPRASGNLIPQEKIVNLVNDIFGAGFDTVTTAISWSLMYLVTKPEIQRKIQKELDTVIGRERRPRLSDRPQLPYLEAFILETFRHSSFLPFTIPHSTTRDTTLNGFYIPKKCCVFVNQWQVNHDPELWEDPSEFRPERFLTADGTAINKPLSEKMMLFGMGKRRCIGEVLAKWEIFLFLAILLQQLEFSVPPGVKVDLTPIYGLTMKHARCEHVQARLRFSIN

[4] = Drug metabolism in rat liver microsomes at 5 uM after 20 mins; format: ADME, Microsome; conditions: read-out: Drug metabolism
Outline: (§2)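 Substrate at 5 µM incubated at 37 °C for 20 min with in-house liver microsome preparations (human, mouse or rat). Reported as the percentage of parent compound metabolized.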

[5] = Drug metabolism in human liver microsomes at 5 uM after 20 mins; format: ADME, Microsome; conditions: read-out: Drug metabolism; outline: as §2
[6] = Drug metabolism in mouse liver microsomes at 5 uM after 20 mins; format: ADME, Microsome; conditions: read-out: Drug metabolism; outline: as §2
Histamine H3 receptor [7] = target: Histamine H3 receptor (Rattus norvegicus, UniProt Q9QYN8); assay: Displacement of [3H]N-alpha-methylhistamine from recombinant rat histamine H3 receptor transfected in CHO cell membranes after 1 hr by scintillation counting analysis; design: species or system Membrane
Outline: (§3)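 Radioligand displacement of [3H]N-α-methylhistamine using membranes from CHO cells stably transfected with recombinant human or rat H3 receptor. Ki is presented as a range of multiple experiments (n ≥ 3).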

Histamine H3 receptor [8] = target: Histamine H3 receptor (Homo sapiens, UniProt Q9Y5N1); assay: Displacement of [3H]N-alpha-methylhistamine from recombinant human histamine H3 receptor transfected in CHO cell membranes after 1 hr by scintillation counting analysis; outline: as §3
[9] = target: Voltage-gated inwardly rectifying potassium channel KCNH2 (Homo sapiens, UniProt Q12809); assay: Inhibition of human ERG transfected in CHO cells by patch clamp assay; format: cell-based; outline: as §1
[10] = Partition coefficient, log P of the compound; format: physicochemical; conditions: octanol/water
[11] = Distribution coefficient, log D of the compound; format: physicochemical; conditions: octanol/water
[12] = Solubility of the compound in PBS buffer at pH 7.4; format: physicochemical
Outline: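 Solubility measured in PBS at pH 7.4.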

T1 sequence (Q12809 whole entry): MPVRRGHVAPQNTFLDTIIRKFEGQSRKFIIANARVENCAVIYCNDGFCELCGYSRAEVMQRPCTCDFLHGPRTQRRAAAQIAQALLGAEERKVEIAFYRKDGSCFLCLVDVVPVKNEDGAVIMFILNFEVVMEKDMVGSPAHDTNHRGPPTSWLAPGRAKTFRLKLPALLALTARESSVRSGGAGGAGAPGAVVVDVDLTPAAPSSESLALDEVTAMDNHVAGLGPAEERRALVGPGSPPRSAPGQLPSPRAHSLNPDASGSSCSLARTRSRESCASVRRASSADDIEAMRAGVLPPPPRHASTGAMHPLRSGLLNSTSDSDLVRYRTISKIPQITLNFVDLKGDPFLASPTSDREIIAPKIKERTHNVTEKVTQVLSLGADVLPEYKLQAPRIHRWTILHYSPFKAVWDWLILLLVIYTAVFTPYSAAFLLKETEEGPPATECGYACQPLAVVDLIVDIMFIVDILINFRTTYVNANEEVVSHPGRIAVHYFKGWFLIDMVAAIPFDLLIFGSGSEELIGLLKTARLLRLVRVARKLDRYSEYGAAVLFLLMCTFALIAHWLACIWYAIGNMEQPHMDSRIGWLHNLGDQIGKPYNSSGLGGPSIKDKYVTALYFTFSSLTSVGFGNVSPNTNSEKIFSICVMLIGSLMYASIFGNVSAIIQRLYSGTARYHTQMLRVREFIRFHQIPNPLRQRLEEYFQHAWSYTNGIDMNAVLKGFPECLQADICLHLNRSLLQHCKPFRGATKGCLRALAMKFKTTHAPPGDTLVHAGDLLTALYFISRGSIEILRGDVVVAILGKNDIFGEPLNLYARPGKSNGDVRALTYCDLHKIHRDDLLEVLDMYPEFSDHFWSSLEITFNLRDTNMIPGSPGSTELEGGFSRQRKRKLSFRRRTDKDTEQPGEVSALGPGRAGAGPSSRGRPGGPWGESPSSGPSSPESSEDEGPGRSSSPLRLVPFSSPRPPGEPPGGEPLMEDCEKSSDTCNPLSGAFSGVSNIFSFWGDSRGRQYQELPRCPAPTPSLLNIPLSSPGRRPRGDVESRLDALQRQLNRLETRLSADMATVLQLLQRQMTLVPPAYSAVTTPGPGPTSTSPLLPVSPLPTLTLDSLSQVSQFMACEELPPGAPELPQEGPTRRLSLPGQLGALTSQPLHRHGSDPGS
Histamine H3 receptor (Rattus norvegicus, UniProt Q9QYN8), sequence (Q9QYN8 whole entry): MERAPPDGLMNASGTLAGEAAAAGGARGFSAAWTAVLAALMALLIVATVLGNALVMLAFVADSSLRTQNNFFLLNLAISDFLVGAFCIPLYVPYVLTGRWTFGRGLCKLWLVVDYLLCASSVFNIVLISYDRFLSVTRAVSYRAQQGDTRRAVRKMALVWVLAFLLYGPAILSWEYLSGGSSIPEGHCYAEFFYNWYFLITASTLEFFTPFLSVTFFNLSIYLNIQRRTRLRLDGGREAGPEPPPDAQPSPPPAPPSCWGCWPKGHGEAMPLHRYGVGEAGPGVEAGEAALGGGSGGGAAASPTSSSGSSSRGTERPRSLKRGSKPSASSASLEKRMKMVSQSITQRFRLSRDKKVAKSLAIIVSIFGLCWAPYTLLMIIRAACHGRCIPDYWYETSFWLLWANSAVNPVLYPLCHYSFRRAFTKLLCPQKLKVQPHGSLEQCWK
Cytochrome P450 3A4, sequence (P08684 whole entry): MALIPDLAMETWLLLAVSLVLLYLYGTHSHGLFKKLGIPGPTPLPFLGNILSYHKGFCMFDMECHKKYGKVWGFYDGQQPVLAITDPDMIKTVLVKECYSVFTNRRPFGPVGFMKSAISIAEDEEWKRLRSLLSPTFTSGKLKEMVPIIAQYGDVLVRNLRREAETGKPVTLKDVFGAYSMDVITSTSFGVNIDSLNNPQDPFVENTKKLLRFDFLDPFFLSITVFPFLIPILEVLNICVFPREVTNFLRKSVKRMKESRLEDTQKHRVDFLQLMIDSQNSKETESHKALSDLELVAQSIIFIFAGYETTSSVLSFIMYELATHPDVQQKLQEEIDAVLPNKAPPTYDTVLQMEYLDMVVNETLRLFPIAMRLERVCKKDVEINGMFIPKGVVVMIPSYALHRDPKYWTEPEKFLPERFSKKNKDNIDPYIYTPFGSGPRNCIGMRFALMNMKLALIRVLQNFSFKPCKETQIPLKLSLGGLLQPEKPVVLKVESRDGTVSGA
Histamine H3 receptor (Homo sapiens, UniProt Q9Y5N1), sequence (Q9Y5N1 whole entry): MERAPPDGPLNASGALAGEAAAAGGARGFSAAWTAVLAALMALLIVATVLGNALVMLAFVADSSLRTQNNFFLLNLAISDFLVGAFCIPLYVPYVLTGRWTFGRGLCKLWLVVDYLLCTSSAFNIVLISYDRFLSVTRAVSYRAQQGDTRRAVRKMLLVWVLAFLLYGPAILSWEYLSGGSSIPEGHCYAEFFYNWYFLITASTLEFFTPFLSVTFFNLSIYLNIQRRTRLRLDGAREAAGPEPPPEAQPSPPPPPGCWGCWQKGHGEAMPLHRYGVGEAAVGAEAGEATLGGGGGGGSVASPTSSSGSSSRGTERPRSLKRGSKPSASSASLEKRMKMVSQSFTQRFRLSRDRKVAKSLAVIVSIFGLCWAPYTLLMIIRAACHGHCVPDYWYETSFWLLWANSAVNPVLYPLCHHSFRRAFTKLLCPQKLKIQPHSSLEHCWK
Cytochrome P450 2C9, sequence (P11712 whole entry): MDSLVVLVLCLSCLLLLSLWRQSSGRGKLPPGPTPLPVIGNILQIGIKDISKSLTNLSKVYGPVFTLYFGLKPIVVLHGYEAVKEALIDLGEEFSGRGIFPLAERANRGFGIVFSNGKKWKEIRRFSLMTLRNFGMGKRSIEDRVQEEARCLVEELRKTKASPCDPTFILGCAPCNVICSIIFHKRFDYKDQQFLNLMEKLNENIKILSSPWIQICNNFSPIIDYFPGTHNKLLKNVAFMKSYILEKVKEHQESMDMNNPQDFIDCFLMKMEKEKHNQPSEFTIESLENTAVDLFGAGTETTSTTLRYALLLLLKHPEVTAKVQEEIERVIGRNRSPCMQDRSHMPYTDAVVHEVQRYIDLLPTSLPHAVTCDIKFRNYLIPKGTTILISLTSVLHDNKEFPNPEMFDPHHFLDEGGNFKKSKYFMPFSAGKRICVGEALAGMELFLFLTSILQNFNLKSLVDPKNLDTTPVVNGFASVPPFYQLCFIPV
Cytochrome P450 2D6, sequence (P10635 whole entry): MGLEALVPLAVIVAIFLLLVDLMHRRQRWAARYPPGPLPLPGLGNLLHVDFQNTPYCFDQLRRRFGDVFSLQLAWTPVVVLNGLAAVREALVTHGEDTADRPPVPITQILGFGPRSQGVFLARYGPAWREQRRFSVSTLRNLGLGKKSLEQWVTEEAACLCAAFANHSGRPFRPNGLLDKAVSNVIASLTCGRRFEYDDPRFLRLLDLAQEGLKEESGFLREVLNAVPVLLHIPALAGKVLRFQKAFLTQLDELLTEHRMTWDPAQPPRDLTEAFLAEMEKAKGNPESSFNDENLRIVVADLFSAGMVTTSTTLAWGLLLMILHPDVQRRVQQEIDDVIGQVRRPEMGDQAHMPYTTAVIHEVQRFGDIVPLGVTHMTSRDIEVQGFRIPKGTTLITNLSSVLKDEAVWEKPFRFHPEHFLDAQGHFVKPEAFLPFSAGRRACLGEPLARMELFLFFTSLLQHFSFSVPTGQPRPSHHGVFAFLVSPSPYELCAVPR
Cytochrome P450 2C19, sequence (P33261 whole entry): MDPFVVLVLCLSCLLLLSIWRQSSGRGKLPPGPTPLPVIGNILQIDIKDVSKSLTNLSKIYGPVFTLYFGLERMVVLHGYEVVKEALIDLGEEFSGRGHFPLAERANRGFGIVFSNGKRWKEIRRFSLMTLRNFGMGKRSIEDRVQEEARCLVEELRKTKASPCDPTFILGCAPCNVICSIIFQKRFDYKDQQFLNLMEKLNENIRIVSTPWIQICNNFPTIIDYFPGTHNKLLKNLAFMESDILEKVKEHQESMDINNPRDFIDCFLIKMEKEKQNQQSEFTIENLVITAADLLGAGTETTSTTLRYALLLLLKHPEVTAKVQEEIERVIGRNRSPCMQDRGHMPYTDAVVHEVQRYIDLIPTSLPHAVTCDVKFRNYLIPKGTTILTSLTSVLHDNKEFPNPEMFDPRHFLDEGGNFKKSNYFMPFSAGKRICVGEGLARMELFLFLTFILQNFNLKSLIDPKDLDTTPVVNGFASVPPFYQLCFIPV

Row | pIC50 (Cytochrome P450 3A4) | pIC50 (Cytochrome P450 2C19) | pIC50 (Cytochrome P450 2D6) | pIC50 (Cytochrome P450 2C9) | pIC50 (Cytochrome P450 2B6) | pIC50 (Cytochrome P450 1A2) | metabolised at 20 min, 5 µM [4] [%] | metabolised at 20 min, 5 µM [5] [%] | metabolised at 20 min, 5 µM [6] [%] | pKi (Histamine H3 receptor [7]) | pKi (Histamine H3 receptor [8]) | logP [10] | logD [11] | solubility [12] [µg/mL] | SMILES | Activity [1] | Activity (Salmonella typhimurium) | inhibition at 10 µM (hERG (KCNH2) [2]) [%] | inhibition at 1 µM (hERG (KCNH2) [3]) [%] | pIC50 [9]
1 | < 4.52 | < 4.52 | < 4.52 | < 4.52 | < 4.52 | < 4.52 | 60 | 7 | 29 | 7.03 | 6.09 |  |  |  | Cc1cc(N2CC[C@H](N3CCC[C@H]3C)C2)ccc1NC(=O)c1cc(F)ccc1C | Non-toxic | Non-toxic | 84.3 | 43 | 
2 | < 4.52 | < 4.52 | < 4.52 | < 4.52 | < 4.52 | < 4.52 | 36 | 5 | 20 | 7.96 | 7.74 | 3.55 | 2.09 | 88.5 (≈ 224 µM) | Cc1cc(N2CC[C@@H](N3CCC[C@@H]3C)C2)ccc1NC(=O)c1cc(F)ccc1C | Non-toxic | Non-toxic | 88.6 | 38.8 | 5.74

— ChEMBL document CHEMBL2401654, “Synthesis, characterization, and biological assessment of the four stereoisomers of the H(3) receptor antagonist 5-fluoro-2-methyl-N-[2-methyl-4-(2-methyl[1,3']bipyrrolidinyl-1'-yl)phenyl]benzamide” (Bioorg Med Chem Lett, 2013)
